Results from ChEMBL document CHEMBL2034972, “Synthesis, biological evaluation, and structure-activity relationships of N-benzoyl-2-hydroxybenzamides as agents active against P. falciparum (K1 strain), Trypanosomes, and Leishmania” (J Med Chem, 2012).
Values after ≈ are worked out from the molar mass of the structure shown.

Tests used:
[1] = Plasma protein binding in human; type: ADME, cell-free; conditions: read-out: PPB (converted)
[2] = Selectivity index, ratio of IC50 for rat L6 cells to IC50 for trypomastigotes of Trypanosoma brucei rhodesiense STIB 900; type: toxicity, cell-based; conditions: read-out: Ratio IC50
Procedure, shortened: (§1)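 Selectivity index is calculated as the L6 myoblast IC50 divided by the IC50 against the respective parasite. Both IC50s are in µg/mL and are means of two independent determinations.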

[3] = Selectivity index, ratio of IC50 for rat L6 cells to IC50 for chloroquine and pyrimethamine-resistant Plasmodium falciparum K1; type: toxicity, cell-based; conditions: read-out: Ratio IC50; procedure, shortened: as §1
[4] = tested on: Trypanosoma brucei rhodesiense; test: Antitrypanosomal activity against trypomastigotes of Trypanosoma brucei rhodesiense […] after 72 hrs by alamar blue assay; type: functional, organism-based; conditions: STIB 900, L6, 72 h
Procedure, shortened: (§2)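 In vitro screens of parasites and host cells: T. b. rhodesiense STIB900 trypomastigotes, T. cruzi Tulahuen C4 intracellular amastigotes, L. donovani MHOM-ET-67/L82 axenic amastigotes, P. falciparum K1 erythrocytic stage, and L6 rat skeletal myoblasts […] for toxicity. […] Values are means of two independent determinations.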

Leishmania donovani = test: Antileishmanial activity against axenic amastigote stage of Leishmania donovani […] after 72 hrs by alamar blue assay; type: functional, organism-based; conditions: MHOM/ET/67/L82, L6, 72 h
Procedure, shortened: (§3)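 In vitro screens of parasites and host cells: T. b. rhodesiense STIB900 trypomastigotes, T. cruzi Tulahuen C4 intracellular amastigotes, L. donovani MHOM-ET-67/L82 axenic amastigotes, P. falciparum K1 erythrocytic stage, and L6 rat skeletal myoblasts […] for toxicity. Values are means of two independent determinations.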

[5] = Selectivity index, ratio of IC50 for rat L6 cells to IC50 for intracellular amastigote stage of Trypanosoma cruzi Tulahuen C2C4; type: toxicity, cell-based; conditions: read-out: Ratio IC50; procedure, shortened: as §1
Trypanosoma cruzi = test: Antitrypanosomal activity against intracellular amastigote stage of Trypanosoma cruzi Tulahuen C2C4 infected in rat L6 cells after 96 hrs by spectrophotometric analysis; type: functional, organism-based; conditions: Tulahuen C2C4, L6, 96 h; procedure, shortened: as §3
Plasmodium falciparum = test: Antimalarial activity against chloroquine and pyrimethamine-resistant Plasmodium falciparum […] assessed as [3H]-hypoxanthine incorporation after 48 hrs by liquid scintillation counting; type: functional, organism-based; procedure, shortened: as §2
[6] = Selectivity index, ratio of IC50 for rat L6 cells to IC50 for axenic amastigote stage of Leishmania donovani MHOM/ET/67/L82; type: toxicity, cell-based; conditions: read-out: Ratio IC50; procedure, shortened: as §1
L6 = test: Cytotoxicity against rat L6 cells after 72 hrs by alamar blue assay; type: cell-based; conditions: L6, 72 h; procedure, shortened: as §2
[7] = Metabolic stability of the compound in human liver microsomes assessed as compound remaining after 60 mins in presence of NADPH; type: ADME, Microsome; conditions: read-out: Stability
CYP2C9 = CYP2C9 (Homo sapiens, UniProt P11712); test: Inhibition of CYP2C9 at 10 uM; type: ADME
[8] = biological target: Voltage-gated inwardly rectifying potassium channel KCNH2 (Homo sapiens, UniProt Q12809); test: Inhibition of human Erg at 300 uM
[9] = Aqueous solubility of the compound in phosphate based buffer at pH 7.4; type: physicochemical
[10] = Intrinsic clearance in human liver microsomes assessed per mg of protein; type: ADME, Microsome; conditions: read-out: CLH
[11] = Aqueous solubility of the compound in phosphate based buffer at pH 4; type: physicochemical
CYP2D6 = CYP2D6 (Homo sapiens, UniProt P10635); test: Inhibition of CYP2D6 at 10 uM; type: ADME
CYP3A4 = CYP3A4 (Homo sapiens, UniProt P08684); test: Inhibition of CYP3A4 at 10 uM; type: ADME
[12] = Metabolic stability of the compound in human liver microsomes assessed as compound remaining after 60 mins; type: ADME, Microsome; conditions: read-out: Stability

Chain of CYP3A4 (P08684 whole entry): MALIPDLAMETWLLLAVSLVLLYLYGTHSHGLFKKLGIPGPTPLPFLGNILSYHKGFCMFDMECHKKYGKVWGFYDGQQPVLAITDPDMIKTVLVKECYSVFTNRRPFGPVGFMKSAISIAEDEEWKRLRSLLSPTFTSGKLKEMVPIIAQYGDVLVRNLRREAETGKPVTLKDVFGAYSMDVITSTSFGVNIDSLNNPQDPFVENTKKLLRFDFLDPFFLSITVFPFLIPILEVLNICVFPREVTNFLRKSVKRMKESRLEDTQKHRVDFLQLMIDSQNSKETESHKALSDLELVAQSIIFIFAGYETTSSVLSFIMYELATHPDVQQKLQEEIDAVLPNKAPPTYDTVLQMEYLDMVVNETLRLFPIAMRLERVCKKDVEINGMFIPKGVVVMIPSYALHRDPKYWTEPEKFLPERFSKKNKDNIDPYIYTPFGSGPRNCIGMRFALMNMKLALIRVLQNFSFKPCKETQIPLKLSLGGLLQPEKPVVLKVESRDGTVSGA
Chain of CYP2D6 (P10635 whole entry): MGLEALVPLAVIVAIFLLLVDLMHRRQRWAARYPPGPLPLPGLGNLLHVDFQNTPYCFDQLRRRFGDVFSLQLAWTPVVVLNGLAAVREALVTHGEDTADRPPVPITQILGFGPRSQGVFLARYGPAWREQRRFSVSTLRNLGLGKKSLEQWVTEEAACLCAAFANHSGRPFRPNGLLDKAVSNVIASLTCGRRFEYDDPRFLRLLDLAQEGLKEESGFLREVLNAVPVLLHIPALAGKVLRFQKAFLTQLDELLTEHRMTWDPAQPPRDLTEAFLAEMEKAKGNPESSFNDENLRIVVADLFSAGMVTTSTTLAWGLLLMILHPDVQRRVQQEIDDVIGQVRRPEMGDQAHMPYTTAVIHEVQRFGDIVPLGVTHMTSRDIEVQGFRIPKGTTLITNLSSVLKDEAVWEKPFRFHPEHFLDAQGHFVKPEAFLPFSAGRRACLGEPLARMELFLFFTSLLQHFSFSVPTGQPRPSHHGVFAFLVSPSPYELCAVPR
Chain of Voltage-gated inwardly rectifying potassium channel KCNH2 (Q12809 whole entry): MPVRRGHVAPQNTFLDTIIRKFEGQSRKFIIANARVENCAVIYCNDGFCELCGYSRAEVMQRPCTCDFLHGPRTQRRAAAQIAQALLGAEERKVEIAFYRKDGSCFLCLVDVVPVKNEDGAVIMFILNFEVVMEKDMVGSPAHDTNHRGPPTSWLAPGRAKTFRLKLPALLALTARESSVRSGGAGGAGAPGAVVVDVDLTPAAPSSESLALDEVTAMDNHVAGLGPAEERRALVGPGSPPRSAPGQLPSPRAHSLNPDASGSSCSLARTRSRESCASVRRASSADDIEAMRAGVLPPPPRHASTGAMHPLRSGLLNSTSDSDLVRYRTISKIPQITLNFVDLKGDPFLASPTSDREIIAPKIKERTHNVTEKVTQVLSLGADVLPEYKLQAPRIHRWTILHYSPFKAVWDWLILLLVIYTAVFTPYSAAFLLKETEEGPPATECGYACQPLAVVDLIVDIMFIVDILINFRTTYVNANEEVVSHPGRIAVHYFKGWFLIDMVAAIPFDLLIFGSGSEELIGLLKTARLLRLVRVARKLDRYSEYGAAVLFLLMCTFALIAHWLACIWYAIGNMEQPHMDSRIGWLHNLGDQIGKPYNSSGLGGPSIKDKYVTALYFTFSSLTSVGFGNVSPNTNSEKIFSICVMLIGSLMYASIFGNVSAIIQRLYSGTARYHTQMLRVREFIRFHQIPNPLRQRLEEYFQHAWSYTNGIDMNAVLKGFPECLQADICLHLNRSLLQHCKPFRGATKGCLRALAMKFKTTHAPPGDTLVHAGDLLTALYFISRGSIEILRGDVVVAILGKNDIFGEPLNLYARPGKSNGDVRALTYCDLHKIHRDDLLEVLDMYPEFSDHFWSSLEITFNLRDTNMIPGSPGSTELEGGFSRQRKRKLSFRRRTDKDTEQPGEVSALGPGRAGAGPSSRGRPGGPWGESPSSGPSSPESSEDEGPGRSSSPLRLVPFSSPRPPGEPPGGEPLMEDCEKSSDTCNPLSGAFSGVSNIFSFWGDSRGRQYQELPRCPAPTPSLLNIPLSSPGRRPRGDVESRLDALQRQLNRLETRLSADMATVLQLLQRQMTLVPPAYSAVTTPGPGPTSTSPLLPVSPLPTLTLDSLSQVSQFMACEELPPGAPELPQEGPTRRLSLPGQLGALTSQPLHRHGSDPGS
Chain of CYP2C9 (P11712 whole entry): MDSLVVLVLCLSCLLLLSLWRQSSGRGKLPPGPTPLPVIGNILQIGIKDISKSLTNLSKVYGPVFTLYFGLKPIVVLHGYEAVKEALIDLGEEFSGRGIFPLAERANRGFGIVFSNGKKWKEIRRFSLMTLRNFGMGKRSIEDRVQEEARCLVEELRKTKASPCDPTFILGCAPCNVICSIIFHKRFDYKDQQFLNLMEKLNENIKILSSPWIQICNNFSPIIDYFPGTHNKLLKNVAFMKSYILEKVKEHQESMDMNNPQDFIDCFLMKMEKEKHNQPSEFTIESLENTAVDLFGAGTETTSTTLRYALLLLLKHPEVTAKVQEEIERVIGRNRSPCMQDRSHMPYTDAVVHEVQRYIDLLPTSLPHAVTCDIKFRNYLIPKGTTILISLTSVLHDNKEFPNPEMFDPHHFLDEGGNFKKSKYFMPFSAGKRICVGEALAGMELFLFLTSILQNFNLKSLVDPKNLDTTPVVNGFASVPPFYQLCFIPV

Row | SMILES | fraction unbound [1] | selectivity ratio [2] | selectivity ratio [3] | IC50 [4] [µg/mL] | IC50 (Leishmania donovani) [µg/mL] | selectivity ratio [5] | IC50 (Trypanosoma cruzi) [µg/mL] | IC50 (Plasmodium falciparum) [µg/mL] | selectivity ratio [6] | IC50 (L6) [µg/mL] | remaining at 1 h [7] [%] | inhibition at 10 µM (CYP2C9) [%] | inhibition (INH) [8] | solubility [9] [µM] | microsomal CLint [10] [µL/min/mg] | solubility [11] [µM] | inhibition at 10 µM (CYP2D6) [%] | inhibition at 10 µM (CYP3A4) [%] | remaining at 1 h [12] [%]
1 | OC(Cn1cncn1)(Cn1cncn1)c1ccc(F)cc1F [FLUCONAZOLE] | 0.763 | – | – | – | – | – | – | – | – | – | – | – | – | – | – | – | – | – | –
2 | O=C(NC(=O)c1ccccc1O)c1ccc(OCc2ccccc2)cc1 | – | 1 | 16 | 62 (≈ 178 µM) | 1.5 (≈ 4.32 µM) | 15 | 4.4 (≈ 12.7 µM) | 4.1 (≈ 11.8 µM) | 42 | 64 (≈ 184 µM) | – | – | – | – | – | – | – | – | –
3 | CCc1ccc(C(=O)NNC(=O)c2ccccc2O)cc1 | – | 0.28 | 0.18 | 17 (≈ 59.8 µM) | 6.2 (≈ 21.8 µM) | 2.2 | 2.2 (≈ 7.74 µM) | 27 (≈ 95 µM) | 0.77 | 4.8 (≈ 16.9 µM) | – | – | – | – | – | – | – | – | –
4 | O=C(NC(=O)c1ccc(Cl)cc1Cl)c1ccccc1O | – | < 0.62 | 4.4 | > 100 | 11 (≈ 35.5 µM) | 1.1 | 58 (≈ 187 µM) | 14 (≈ 45.1 µM) | 5.5 | 62 (≈ 200 µM) | – | – | – | – | – | – | – | – | –
5 | O=C(NC(=O)c1ccccc1O)c1ccc([N+](=O)[O-])cc1 | – | < 0.53 | 2.4 | > 100 | 11 (≈ 38.4 µM) | 0.94 | 56 (≈ 196 µM) | 22 (≈ 76.9 µM) | 4.9 | 53 (≈ 185 µM) | – | – | – | – | – | – | – | – | –
6 | CCOc1ccc(C(=O)NC(=O)c2ccccc2O)cc1 | – | 0.28 | 17 | 60 (≈ 210 µM) | 0.45 (≈ 1.58 µM) | 4.1 | 4.1 (≈ 14.4 µM) | 1 (≈ 3.51 µM) | 37 | 17 (≈ 59.6 µM) | – | – | – | – | – | – | – | – | –
7 | CC(C)c1ccc(C(=O)NC(=O)c2ccccc2O)cc1 | – | 0.29 | 12 | 65 (≈ 229 µM) | 1.3 (≈ 4.59 µM) | 9.5 | 2 (≈ 7.06 µM) | 1.5 (≈ 5.29 µM) | 14 | 19 (≈ 67.1 µM) | – | – | – | – | – | – | – | – | –
8 | COc1cc(C(=O)NC(=O)c2ccccc2O)cc(OC)c1OC | – | 0.26 | 26 | 79 (≈ 238 µM) | 3.2 (≈ 9.66 µM) | 0.51 | 40 (≈ 121 µM) | 0.78 (≈ 2.35 µM) | 6.5 | 21 (≈ 63.4 µM) | – | – | – | – | – | – | – | – | –
9 | CCc1ccc(NC(=O)CC(=O)Nc2ccccc2O)cc1 | – | 0.44 | 1.3 | 35 (≈ 117 µM) | 13 (≈ 43.6 µM) | 0.76 | 20 (≈ 67 µM) | 12 (≈ 40.2 µM) | 1.2 | 16 (≈ 53.6 µM) | – | – | – | – | – | – | – | – | –
10 | CCc1ccc(C(=O)NC(=O)c2ccccc2O)cc1 | 0.001 | – | – | 81 (≈ 301 µM) | 7.4 (≈ 27.5 µM) | – | 4.8 (≈ 17.8 µM) | 5.6 (≈ 20.8 µM) | – | 70 (≈ 260 µM) | 0.5 | 71 | Not Active | 50.8 (≈ 13.7 µg/mL) | 282 | 2.76 (≈ 0.743 µg/mL) | 71 | 71 | 53
